# Experimental data as given in ChEMBL document CHEMBL3045178, “Metabolites from Aspergillus fumigatus, an endophytic fungus associated with Melia azedarach, and their antifungal, antifeedant, and toxic activities” (J Agric Food Chem, 2012).
# Key:
# [1] = Toxicity in Artemia salina (brine shrimp) […]; type: organism-based; conditions: in vivo
# Botrytis cinerea = test: Antifungal activity against Botryotinia fuckeliana at 28 degC after 48 hr microbroth dilution method; type: functional
# Summary of the method: (§1)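 Plant-pathogenic fungi isolated from infected plant organs. Fungi grown 18 h in PD medium at 28 ± 0.5 °C and 150 rpm, then diluted to about 1 × 10^6 CFU in PD medium. Compounds at 2 mg/mL DMSO stock, serially diluted in triplicate in PD medium in 96-well plates before the fungal suspension was added. DMSO served as negative control. After 48 h at 28 ± 0.5 °C, MIC taken as the lowest concentration with no visible growth.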
# [2] = test system: Fusarium oxysporum f. sp. niveum; test: Antifungal activity against Fusarium oxysporum f. sp. niveum at 28 degC after 48 hr microbroth dilution method; type: functional; summary of the method: as §1
# Fusarium graminearum = test: Antifungal activity against Fusarium graminearum at 28 degC after 48 hr microbroth dilution method; type: functional
# Summary of the method: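 Microbroth dilution in PD medium. Fungi were grown 18 h at 28 ± 0.5 °C and 150 rpm, then diluted to about 1 × 10^6 CFU. Compounds (2 mg/mL DMSO stock) were serially diluted in triplicate and fungal suspension added. Incubated 48 h at 28 ± 0.5 °C. MIC was the lowest concentration with no visible growth. Controls: DMSO, carbendazim, hymexazol.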
# Alternaria solani = test: Antifungal activity against Alternaria solani at 28 degC after 48 hr microbroth dilution method; type: functional; summary of the method: as §1
# [3] = test system: Fusarium oxysporum f. sp. vasinfectum; test: Antifungal activity against Fusarium oxysporum f. sp. vasinfectum at 28 degC after 48 hr microbroth dilution method; type: functional; summary of the method: as §1
# [4] = test system: Colletotrichum gloeosporioides; test: Antifungal activity against Colletotrichum gloeosporioides at 28 degC after 48 hr microbroth dilution method; type: functional; summary of the method: as §1
# Fusarium solani = test: Antifungal activity against Fusarium solani at 28 degC after 48 hr microbroth dilution method; type: functional; summary of the method: as §1
# Alternaria alternata = test: Antifungal activity against Alternaria alternata at 28 degC after 48 hr microbroth dilution method; type: functional; summary of the method: as §1
# Mythimna separata = test: Antifeedant activity against Mythimna separata (Oriental armyworm) larvae assessed as antifeedant index by area of the leaf consumed; type: functional; parameters: concentration or dose not given beside the values
# Summary of the method: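 Positive control prepared at 10 mg/mL in acetone; leaves treated with acetone alone served as control. Ten treated leaves and 10 larvae per Petri dish lined with moistened filter paper. Held at 25 ± 2 °C, 12L:12D, 65−80% rh. Leaf area consumed recorded after 48 h. AFI = (C − T)/C × 100%, from control and treated areas consumed. Three repetitions.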
Compound,LC50 [1],MIC (Botrytis cinerea),MIC [2],MIC (Fusarium graminearum),MIC (Alternaria solani),MIC [3],MIC [4],MIC (Fusarium solani),MIC (Alternaria alternata),AFI (Mythimna separata)
C[C@@H]1NC(=O)[C@@H]2CCCN2C1=O,> 100 µg/mL,–,–,–,–,–,–,–,–,–
O=C1CNC(=O)[C@H](Cc2ccccc2)N1,> 100 µg/mL,–,–,–,–,–,–,–,–,–
C[C@@H]1NC(=O)[C@H]2CCCN2C1=O,> 100 µg/mL,–,–,–,–,–,–,–,–,–
O=C1N[C@@H](CO)C(=O)N2CCC[C@@H]12,> 100 µg/mL,–,–,–,–,–,–,–,–,–
O=C1N[C@@H](CO)C(=O)N2C[C@H](O)C[C@@H]12,> 100 µg/mL,–,–,–,–,–,–,–,–,–
CC(C)C[C@@H]1NC(=O)[C@@H]2CC(O)CN2C1=O (stereo not given in full),> 100 µg/mL,–,–,–,–,–,–,–,–,–
O=C1N[C@@H](Cc2ccccc2)C(=O)N2C[C@H](O)C[C@H]12,> 100 µg/mL,–,–,–,–,–,–,–,–,–
C[C@@H]1NC(=O)CNC1=O,> 100 µg/mL,–,–,–,–,–,–,–,–,–
COc1ccc2c3c([nH]c2c1)[C@H](CC(C)(C)O)N1C(=O)[C@@H]2CCCN2C(=O)[C@@]1(O)[C@H]3O,73.2 µg/mL,25 µg/mL,25 µg/mL,25 µg/mL,25 µg/mL,50 µg/mL,25 µg/mL,50 µg/mL,25 µg/mL,–
COc1ccc2c3c([nH]c2c1)[C@H](CC(C)(C)O)N1C(=O)[C@@H]2CCCN2C(=O)[C@@]1(O)[C@H]3OC,60.7 µg/mL,6.25 µg/mL,12.5 µg/mL,6.25 µg/mL,6.25 µg/mL,25 µg/mL,6.25 µg/mL,25 µg/mL,6.25 µg/mL,–
COc1ccc2c(c1)N[C@@]1(C2=O)[C@H](C=C(C)C)N2C(=O)[C@@H]3CCCN3C(=O)[C@]2(O)[C@H]1O,> 100 µg/mL,–,–,–,–,–,–,–,–,5%
O=C1[C@@H]2C[C@@H](O)CN2C(=O)[C@@H]2CCCN12,> 100 µg/mL,–,–,–,–,–,–,–,–,–
C[C@@H]1NC(=O)[C@@H]2C[C@@H](O)CN2C1=O,66.1 µg/mL,–,–,–,–,–,–,–,–,–
O=C1C[C@@H](O)[C@H](O)c2cccc(O)c21 (relative stereo),> 100 µg/mL,–,–,–,–,–,–,–,–,–
O=C1C[C@@H](O)[C@@H](O)c2cccc(O)c21 (relative stereo),> 100 µg/mL,–,–,–,–,–,–,–,–,–
C[C@@H]1N[C@H]2N(C1=O)c1ccccc1[C@@]2(O)C[C@@H]1C(=O)N[C@](C)(O)c2nc3ccccc3c(=O)n21 [3-HYDROXYFUMIQUINAZOLINE A],80.8 µg/mL,12.5 µg/mL,50 µg/mL,12.5 µg/mL,12.5 µg/mL,50 µg/mL,12.5 µg/mL,100 µg/mL,12.5 µg/mL,7.5%
"O=C1CCC(O)c2cccc(O)c21 (stereo not given) [4,8-DIHYDROXY-1-TETRALONE]",52.7 µg/mL,12.5 µg/mL,25 µg/mL,12.5 µg/mL,12.5 µg/mL,50 µg/mL,12.5 µg/mL,50 µg/mL,12.5 µg/mL,–
O=C1N[C@@H](Cc2c[nH]c3ccccc23)C(=O)N2CCC[C@@H]12 [BREVIANAMIDE F],83.7 µg/mL,–,–,–,–,–,–,–,–,–
COC(=O)Nc1nc2ccccc2[nH]1 [CARBENDAZIM],–,12.5 µg/mL,12.5 µg/mL,6.25 µg/mL,12.5 µg/mL,25 µg/mL,6.25 µg/mL,25 µg/mL,6.25 µg/mL,–

Compound,LC50 [1],MIC (Botrytis cinerea),MIC [2],MIC (Fusarium graminearum),MIC (Alternaria solani),MIC [3],MIC [4],MIC (Fusarium solani),MIC (Alternaria alternata),AFI (Mythimna separata)
O=C1NCC(=O)N2CCC[C@@H]12 [CYCLO(PROLYLGLYCYL)],> 100 µg/mL,–,–,–,–,–,–,–,–,–
COc1ccc2c3c([nH]c2c1)[C@H](C=C(C)C)N1C(=O)[C@@H]2CCCN2C(=O)[C@@]1(O)[C@H]3OC [CYCLOTRYPROSTATIN B],37.9 µg/mL,12.5 µg/mL,12.5 µg/mL,12.5 µg/mL,12.5 µg/mL,25 µg/mL,12.5 µg/mL,25 µg/mL,12.5 µg/mL,–
C[C@@H]1CN(C)[C@@H]2Cc3c[nH]c4cccc(c34)[C@H]2[C@H]1O [FUMIGACLAVINE B],> 100 µg/mL,–,–,–,–,–,–,–,–,–
C[C@@H]1N[C@H]2N(C1=O)c1ccccc1[C@@]2(O)C[C@@H]1C(=O)N[C@@H](C)c2nc3ccccc3c(=O)n21 [FUMIQUINAZOLINE A],39.7 µg/mL,12.5 µg/mL,25 µg/mL,12.5 µg/mL,12.5 µg/mL,50 µg/mL,12.5 µg/mL,50 µg/mL,12.5 µg/mL,45%
C[C@H]1C(=O)N2c3ccccc3[C@@]3(O)C[C@@H]4C(=O)N[C@](C)(c5nc6ccccc6c(=O)n54)N1[C@@H]23 [FUMIQUINAZOLINE D],> 100 µg/mL,25 µg/mL,50 µg/mL,25 µg/mL,25 µg/mL,50 µg/mL,25 µg/mL,> 100 µg/mL,25 µg/mL,10%
C[C@@H]1NC(=O)[C@@H](Cc2c[nH]c3ccccc23)n2c1nc1ccccc1c2=O [FUMIQUINAZOLINE F],55.3 µg/mL,12.5 µg/mL,25 µg/mL,12.5 µg/mL,25 µg/mL,50 µg/mL,12.5 µg/mL,50 µg/mL,12.5 µg/mL,30%
C[C@H]1NC(=O)[C@@H](Cc2c[nH]c3ccccc23)n2c1nc1ccccc1c2=O [FUMIQUINAZOLINE G],78.8 µg/mL,12.5 µg/mL,50 µg/mL,12.5 µg/mL,25 µg/mL,50 µg/mL,12.5 µg/mL,50 µg/mL,12.5 µg/mL,–
COc1ccc2c3c([nH]c2c1)[C@H](C=C(C)C)N1C(=O)[C@@H]2CCCN2C(=O)[C@@H]1C3 [FUMITREMORGIN],40.5 µg/mL,12.5 µg/mL,25 µg/mL,12.5 µg/mL,25 µg/mL,50 µg/mL,12.5 µg/mL,50 µg/mL,12.5 µg/mL,15%
CC(=O)O[C@H]1C[C@@]2(C)[C@@H](CC[C@H]3[C@@]4(C)C=CC(=O)[C@@H](C)[C@@H]4[C@H](OC(C)=O)C(=O)[C@@]32C)/C1=C(\CCC=C(C)C)C(=O)O [HELVOLIC ACID],73.7 µg/mL,6.25 µg/mL,12.5 µg/mL,6.25 µg/mL,12.5 µg/mL,25 µg/mL,6.25 µg/mL,50 µg/mL,6.25 µg/mL,7.5%
Cc1cc(O)no1 [HYMEXAZOL],–,12.5 µg/mL,12.5 µg/mL,12.5 µg/mL,12.5 µg/mL,25 µg/mL,12.5 µg/mL,50 µg/mL,12.5 µg/mL,–
CC/C=C/[C@H](O)[C@H](O)C1=C(C)C(=O)[C@]2(O1)C(=O)N[C@@](OC)(C(=O)c1ccccc1)[C@H]2O [PSEUROTIN A1],> 100 µg/mL,–,–,–,–,–,–,–,–,–
CC/C=C\[C@H](O)[C@H](O)C1=C(C)C(=O)[C@]2(O1)C(=O)N[C@@](OC)(C(=O)c1ccccc1)[C@@H]2O [PSEUROTIN A],> 100 µg/mL,–,–,–,–,–,–,–,–,–
COc1ccc2c(c1)NC(=O)[C@@]21C=C2C(=O)N3CCC[C@H]3C(=O)N2[C@H]1C=C(C)C [SPIROTRYPROSTATIN B],> 100 µg/mL,–,–,–,–,–,–,–,–,–
CC(C)=CCc1cccc2c(C[C@@H]3NC(=O)[C@H](C)NC3=O)c[nH]c12 [TEREZINE D],> 100 µg/mL,–,–,–,–,–,–,–,–,–
CC(=O)O[C@@H]1C[C@H](O)[C@@]23CO[C@@H](O)[C@]1(C)[C@@H]2C[C@@H](O)[C@]1(C)[C@@H]3C(=O)[C@H](OC(C)=O)[C@@]2(C)[C@H](c3ccoc3)C[C@H]3O[C@]321 [TOOSENDANIN],< 1 µg/mL,–,–,–,–,–,–,–,–,97.5%
COc1ccc2c(C[C@@H]3NC(=O)[C@@H]4CCCN4C3=O)c(CC=C(C)C)[nH]c2c1 [TRYPROSTATIN A],44.8 µg/mL,–,–,–,–,–,–,–,–,–
C[C@@H]1C(=O)N2c3ccccc3[C@@]3(O)C[C@H](n4cnc5ccccc5c4=O)C(=O)N1[C@H]23 [TRYPTOQUIVALINE O],72.8 µg/mL,25 µg/mL,> 100 µg/mL,50 µg/mL,12.5 µg/mL,> 100 µg/mL,100 µg/mL,> 100 µg/mL,25 µg/mL,–
O=c1cc[nH]c(=O)[nH]1 [URACIL],> 100 µg/mL,–,–,–,–,–,–,–,–,–
COc1ccc2c3c4n(c2c1)[C@H](C=C(C)C)OOC(C)(C)C[C@@H]4N1C(=O)[C@@H]2CCCN2C(=O)[C@]1(O)[C@H]3O [VERRUCULOGEN],15.8 µg/mL,6.25 µg/mL,12.5 µg/mL,6.25 µg/mL,12.5 µg/mL,25 µg/mL,6.25 µg/mL,50 µg/mL,6.25 µg/mL,55%
